Results as given in ChEMBL document CHEMBL1123254, “Dopamine receptor modulation by Pro-Leu-Gly-NH2 analogues possessing cyclic amino acid residues at the C-terminal position” (J Med Chem, 1986).
Where a SMILES comes first, the peptide text is derived from it.

Assays:
Bos taurus [1] = species on record: Bos taurus; experiment: Enhancement of [3H]ADTN to dopamine receptors at concentration of 10 nM
How it was run: (§1)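 Bovine caudate homogenized in 50 mM Tris-HCl pH 7.7 and spun twice at 40000 g. Pellet taken up in 50 mM Tris pH 7.1 with 0.1% ascorbic acid, 120 mM NaCl, 5 mM KCl, 2 mM CaCl2 and 10 μM pargyline. 0.4-0.6 mg protein incubated with 8 nM [3H]ADTN ± peptide (1, 10 or 100 nM), triplicate, 37 °C. Bound ligand collected by GF/B filtration and counted by scintillation.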

Bos taurus [2] = species on record: Bos taurus; experiment: Enhancement of [3H]-ADTN to dopamine receptors at concentration of 1 nM; how it was run: as §1
Bos taurus [3] = species on record: Bos taurus; experiment: Enhancement of [3H]ADTN to dopamine receptors at concentration of 100 nM; how it was run: as §1

CC(C)C[C@H](NC(=O)[C@@H]1CCCN1)C(=O)NCC(N)=O (H-Pro-Leu-Gly-NH2)
Enhancement (Bos taurus [1]): 28% | Enhancement (Bos taurus [2]): 16% | Enhancement (Bos taurus [3]): 46.2%
